The text below walks through data of ChEMBL document CHEMBL1773052, “3-Trifluoromethylquinoxaline N,N'-dioxides as anti-trypanosomatid agents. Identification of optimal anti-T. cruzi agents and mechanism of action studies” (J Med Chem, 2011).

Test [1] relates to Trypanosoma cruzi. Nature of the test: Antitrypanosomal activity against Trypanosoma cruzi Tulahuen 2 epimastigotes assessed as growth inhibition at 25 uM after 5 days relative to control. It counts as functional. As to conditions: Tulahuen 2, 120 h, read-out: GI. The gist of the method:
(§1)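 Epimastigotes grown axenically at 28 °C in BHI-tryptose + 5% FBS; a 10-day stationary culture was inoculated to 1 × 10⁶ cells/mL. Drug added from DMSO stock, final DMSO ≤0.4%, vehicle control. A600 read daily. PGI on day 5 corrects for day-0 absorbance, relative to control. […] Three independent experiments.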

For test [2], the system named is Trypanosoma cruzi. Description: Antitrypanosomal activity against Trypanosoma cruzi Tulahuen 2 epimastigotes assessed as growth inhibition after 5 days. It counts as functional. As to conditions: Tulahuen 2, 120 h, read-out: ID50. The gist of the method:
as §1

pIC50: −log10 of the molar value.

As for `CCOC(=O)c1c(C)[n+]([O-])c2cc(Cl)c(Cl)cc2[n+]1[O-]`, the inhibition of growth at 25 µM in test [1] was 32%.
On to `O=C(c1ccccc1)c1c(C(F)(F)F)[n+]([O-])c2cc(Cl)c(Cl)cc2[n+]1[O-]`, for which the inhibition of growth at 25 µM in test [1] amounted to 100%. Also, the pIC50 in test [2] was 5.62.
In the case of `CC(=O)c1c(C)[n+]([O-])c2cc(Cl)c(Cl)cc2[n+]1[O-]`, in test [1], the inhibition of growth at 25 µM was found to be 60%. In test [2], the pIC50 was 4.74.
Consider `Cc1cc2c(cc1C)[n+]([O-])c(Cc1ccccc1)c(C)[n+]2[O-]`, for which the inhibition of growth at 25 µM in test [1] turned out to be 0%.
Turning to `O=C(c1ccco1)c1c(C(F)(F)F)[n+]([O-])c2cc(F)c(F)cc2[n+]1[O-]`, the inhibition of growth at 25 µM in test [1] was 100%. Moreover, the pIC50 in test [2] was 5.60.
On to `COC(=O)c1c(C)[n+]([O-])c2cc(Cl)c(Cl)cc2[n+]1[O-]`, for which the inhibition of growth at 25 µM in test [1] was found to be 66%.
Turning to `CCOC(=O)c1c(C)[n+]([O-])c2cc(C)c(C)cc2[n+]1[O-]`, the inhibition of growth at 25 µM in test [1] came to 1%.
The same measure, in the same setting: next, `Cc1c(Cc2ccccc2)[n+]([O-])c2cc(Cl)c(Cl)cc2[n+]1[O-]`: 24%; `Cc1c(C(=O)Nc2ccccc2)[n+]([O-])c2cc(Cl)c(Cl)cc2[n+]1[O-]`: 61%.
Same read-out and setting: under `Cc1cc2c(cc1C)[n+]([O-])c(C(=O)NC(C)(C)C)c(C)[n+]2[O-]` stands 0%; under `COc1ccc2c(c1)[n+]([O-])c(C)c(C(=O)c1ccccc1)[n+]2[O-]`, 9%.
Same read-out and setting: next, `CCOC(=O)c1c(-c2ccccc2)[n+]([O-])c2cc(OC)ccc2[n+]1[O-]`: 0%; `Cc1cc2c(cc1C)[n+]([O-])c(C(=O)c1ccccc1)c(C)[n+]2[O-]`: 3%.
Consider `CC(=O)c1c(C)[n+]([O-])c2cc(C)c(C)cc2[n+]1[O-]`, for which the inhibition of growth at 25 µM in test [1] came out at 2%.
Same read-out and setting: under `Cc1c(C(=O)c2ccccc2)[n+]([O-])c2ccc(Cl)cc2[n+]1[O-]` stands 33%.
On to `O=C(c1ccccc1)c1nc2ccccc2nc1C(F)(F)F`, for which, in test [1], the inhibition of growth at 25 µM worked out at 49%.
Consider `COC(=O)c1c(C)[n+]([O-])c2cc(C)c(C)cc2[n+]1[O-]`, for which the inhibition of growth at 25 µM in test [1] amounted to 10%.
Still for that read-out and setting: next, `Cc1cc2c(cc1C)[n+]([O-])c(C(=O)Nc1ccccc1C)c(C)[n+]2[O-]`: 12%.
The same measure, in the same setting: under `CCOC(=O)c1c(-c2ccccc2)[n+]([O-])c2cc(C)ccc2[n+]1[O-]` stands 13%; under `CC(C)(C)C(=O)c1nc2ccccc2nc1C(F)(F)F`, 43%; under `Cc1c(C(=O)c2ccccc2)[n+]([O-])c2ccccc2[n+]1[O-]`, 19%.
As for `O=C(c1ccccc1)c1c(C(F)F)[n+]([O-])c2ccccc2[n+]1[O-]`, the inhibition of growth at 25 µM in test [1] is 35.8%.
On the same count and under the same terms, next, `Cc1cc2c(cc1C)[n+]([O-])c(C(=O)Nc1ccccc1)c(C)[n+]2[O-]`: 16%; `Cc1c(C(=O)NC(C)(C)C)[n+]([O-])c2cc(Cl)c(Cl)cc2[n+]1[O-]`: 28%; `Cc1ccccc1NC(=O)c1c(C)[n+]([O-])c2ccccc2[n+]1[O-]`: 21%.
The same measure, in the same setting: under `Cc1c(Cc2ccccc2)[n+]([O-])c2ccccc2[n+]1[O-]` stands 0%; under `CCOC(=O)c1c(-c2ccccc2)[n+]([O-])c2cc(C)c(C)cc2[n+]1[O-]`, 0%; under `CC(=O)c1c(C)[n+]([O-])c2ccccc2[n+]1[O-]` [MEQUINDOX], 29%.
On the same count and under the same terms, under `Cc1ccc2c(c1)[n+]([O-])c(C)c(C(=O)c1ccccc1)[n+]2[O-]` stands 8%; under `CCOC(=O)c1c(-c2ccccc2)[n+]([O-])c2ccccc2[n+]1[O-]`, 29%.
Turning to `Cc1c(Cc2ccccc2)[n+]([O-])c2ccc(Cl)cc2[n+]1[O-]`, in test [1], the inhibition of growth at 25 µM was 0%.
As to `Cc1ccccc1NC(=O)c1c(C)[n+]([O-])c2cc(Cl)c(Cl)cc2[n+]1[O-]`, the inhibition of growth at 25 µM in test [1] came to 49%.
